Test results reported in ChEMBL document CHEMBL4334439, “Discovery, Optimization, and Target Identification of Novel Potent Broad-Spectrum Antiviral Inhibitors” (J Med Chem, 2019).
Active and inactive are the calls of the source. The calls are words filed in the database; no cut-off is given here.

How the values were obtained:
Hepatitis C virus [1] = assay: Antiviral activity against GFP-fused HCV JFH-1 harboring K78E/E2-G451R/NS3-M260K/NS5A-T462I mutant infected in human Huh7.5.1 cells assessed as reduction in viral infection at 10 uM preincubated for 2 hrs followed by viral infection and measured after 48 hrs by epifluorescence microscopic analysis relative to control; type: functional, Hepacivirus hominis; set-up: scale not given: the % may be the effect or the level left
How it was run: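 Primary screen at 10 μM. Huh7.5.1 cells were pretreated 2 h, then infected with GFP-HCV (MOI 1). GFP intensity was checked by fluorescence microscopy at 48 h. Hits needed over 50% fluorescence decay before dose-response retesting.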

Hepatitis C virus [2] = assay: Antiviral activity against EGFP-fused HCV JFH-1 harboring K78E/E2-G451R/NS3-M260K/NS5A-T462I mutation infected in human Huh7.5.1 cells assessed as combination index after 2 days in presence of boceprevir by qRT-PCR analysis; type: functional, Hepacivirus hominis
How it was run: (§1)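 In HCVcc-infected Huh7.5.1 cells (1×10^4/well, overnight, 37 °C), compound was given at various concentrations alone or with the named approved antiviral. After 2 days HCV RNA was quantified by qRT-PCR to derive the combination index.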

Hepatitis C virus [3] = assay: Antiviral activity against EGFP-fused HCV JFH-1 harboring K78E/E2-G451R/NS3-M260K/NS5A-T462I mutation infected in human Huh7.5.1 cells assessed as combination index after 2 days in presence of telaprevir by qRT-PCR analysis; type: functional, Hepacivirus hominis; how it was run: as §1
Hepatitis C virus [4] = assay: Antiviral activity against HCV JFH-1 pseudotyped viral particle infected in HEK293T cells cotransfected with pCDN3.1-JFH1-cE1E2 plasmid encoding envelope with full length JFH1 and pNL4-3R-E-luciferase construct by luciferase reporter gene assay; type: functional, organism-based, Hepacivirus hominis; settings: JFH-1, HEK-293T
How it was run: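 HCVpp came from HEK293T co-transfected with the JFH1 E1E2 plasmid and pNL4-3R-E-luciferase. Supernatant was harvested at 48 h, filtered and luciferase-standardised for input. Virus was mixed with serially diluted compound (top 30 or 6 μM) and added to cells. Luminescence was read; EC50 is 50% signal reduction.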

Enterovirus A71 = assay: Antiviral activity against EV71 infected in human RD cells measured at 24 hrs post-infection by luciferase reporter gene assay; type: functional, organism-based; settings: Enterovirus A
How it was run: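 RD cells at 1×10^4/well, cultured overnight, were infected with EV71(FY)-Luc at MOI 1 and treated with compound immediately afterwards. Luminescence read-out; EC50 is 50% signal reduction.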

[5] = test system: Human immunodeficiency virus; assay: Antiviral activity against HIV pseudotyped virions infected in human HEK293T cells cotransfected with envelope deficient pNL4-3.luc.R-E- plasmid and VSVG plasmid assessed as inhibition of HIV replication preincubated for 15 mins followed by viral infection and measured at 48 hrs post-infection by luciferase based luminescence method; type: functional, organism-based; settings: Human immunodeficiency virus 1, HEK-293T
How it was run: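 VSV-G-pseudotyped HIV (pNL4-3.luc.R-E-) was made in HEK293T by calcium phosphate transfection, collected at 48 h and diluted to 0.2 ng p24/ml. HEK293T cells in 24-well plates got compound 15 min before 0.5 mL pseudovirus. Cells were lysed 48 h post-infection for luciferase.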

[6] = Cytotoxicity against human RD cells infected with EV71 assessed as decrease in cell viability after 48 hrs by WST1 assay; type: cell-based
How it was run: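 Cells seeded at 1 × 10^4 per well and cultured overnight at 37 °C, then incubated 48 h with serially diluted compounds. Viability read with WST-1 reagent as absorbance at OD450/OD630.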

[7] = Selectivity index, ratio of CC50 for human Huh7.5.1 cells to EC50 for DENV infected in human Huh7.5.1 cells; type: toxicity, cell-based; settings: read-out: Ratio CC50/EC50
How it was run: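 SI from two assays. Antiviral: Huh7.5.1 cells infected with DENV II or ZIKV at MOI 0.1; viral RNA measured by qRT-PCR after 3 days; EC50 taken at 50% RNA reduction. Cytotoxicity: cells seeded at 1×10^4/well, given serially diluted compound for 48 h, then WST-1 absorbance (OD450/OD630) read for CC50.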

[8] = Selectivity index, ratio of CC50 for HEK293T cells to EC50 for HIV pseudotyped virions infected in HEK293T cells; type: toxicity, cell-based; settings: human, read-out: Ratio CC50/EC50
How it was run: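 HIV pseudovirus made from VSVG plus env-deficient pNL4-3.luc.R-E- in HEK293T cells and diluted to 0.2 ng p24/ml. Target HEK293T cells were given compound 15 min before infection and lysed 48 h post-infection. CC50 by 48 h WST-1 viability (OD450/OD630).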

[9] = Selectivity index, ratio of CC50 for African green monkey Vero cells to EC50 for SFTSV infected in African green monkey Vero cells; type: toxicity; settings: read-out: Ratio CC50/EC50
How it was run: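 Vero cells infected with SFTSV at MOI 0.01; virus titre measured 4 days after infection. The cytotoxicity arm used 1×10^4 cells/well with 48 h of serially diluted compound, then a WST-1 absorbance read (OD450/OD630) for CC50. SI is CC50/EC50.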

Homo sapiens [10] = organism: Homo sapiens; assay: Binding affinity to C-terminal 6-His tagged recombinant human DHODH N-terminal domain delta29 mutant expressed in Escherichia coli BL21(DE3) assessed as reduction in pronase-mediated protein degradation incubated for 1 hr followed by pronase addition and measured after 15 mins by SDS-PAGE based Western blot analysis
How it was run: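 DARTS used Δ29 human DHODH with a C-terminal His6 tag, expressed in E. coli BL21(DE3) and purified on HisTrap then Superdex200. Protein at 20 μg/ml in TNC buffer (50 mM Tris pH 8.0, 50 mM NaCl, 10 mM CaCl2) was incubated 1 h at RT with compound or DMSO. Pronase followed, 15 min at 37 °C; protease-inhibitor quench; anti-DHODH western blot.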

[11] = Inhibition of C-terminal 6-His tagged recombinant human DHODH N-terminal domain delta29 mutant expressed in Escherichia coli BL21(DE3) using dihydroorotate as substrate measured every 30 secs for 6 mins by DCIP dye based assay
How it was run: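 Enzyme purified by HisTrap then size exclusion. Reaction started with 500 μM dihydroorotate. DCIP decrease read at 600 nm. Inhibition = (1 − Vi/V0) × 100. IC50 from 8–9 concentrations in triplicate by sigmoidal fit.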

Hepatitis C virus [12] = assay: Antiviral activity against HCV infected in human Huh7.5.1 cells assessed as decrease in viral infection; type: functional, organism-based, Hepacivirus hominis; settings: Huh-7.5.1
Homo sapiens [13] = organism: Homo sapiens; assay: Potency index, ratio of teriflunomide IC50 to test compound IC50 for C-terminal 6-His tagged recombinant human DHODH N-terminal domain delta29 mutant expressed in Escherichia coli BL21(DE3)
How it was run: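 DCIP assay: His6-Δ29 human DHODH at 10 nM final in 50 mM HEPES pH 7.7, 150 mM KCl, 0.1% Triton X-100, with 100 μM UQ0 and 120 μM DCIP, preincubated 5 min at RT. Reaction started with 500 μM dihydroorotate; A600 read every 30 s for 6 min.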

[14] = target: T1, Ribose-phosphate pyrophosphokinase 1 (Homo sapiens) (UniProt P60891); assay: Binding affinity to PRPS1 (unknown origin)
T1 sequence (whole entry): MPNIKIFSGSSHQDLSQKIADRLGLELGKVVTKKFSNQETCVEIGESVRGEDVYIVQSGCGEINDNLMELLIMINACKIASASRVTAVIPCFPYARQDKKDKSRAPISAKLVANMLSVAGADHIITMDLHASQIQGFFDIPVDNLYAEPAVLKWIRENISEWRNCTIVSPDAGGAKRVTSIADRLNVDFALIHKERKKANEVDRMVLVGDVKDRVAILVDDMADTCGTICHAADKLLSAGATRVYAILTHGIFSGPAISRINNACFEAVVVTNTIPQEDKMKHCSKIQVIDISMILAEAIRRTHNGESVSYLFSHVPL

With `CCN(CC)c1ccc(Oc2ccc(-c3[nH]c4cccc(F)c4c(=O)c3C)cc2F)cc1` the Activity (Hepatitis C virus [1]) was over 50%, the CI (Hepatitis C virus [2]) was over 50 and the CI (Hepatitis C virus [3]) was “>=10 - 50”. The EC50 (Hepatitis C virus [4]) was over 50 µM, the EC50 (Enterovirus A71) was 4 nM and the EC50 [5] was 13 nM. It also gave a CC50 at 48 h [6] of over 2500 nM, a selectivity ratio [7] of over 357 and a selectivity ratio [8] of over 96. The selectivity ratio [9] was over 8, the Activity (Homo sapiens [10]) was “Dose-dependent effect” and the IC50 [11] was 60 nM. The EC50 (Hepatitis C virus [12]) was 15 nM, the Ratio IC50 (Homo sapiens [13]) was 4 and the Activity [14] was “inactive”.
